Here are results for 31 compounds from ChEMBL document CHEMBL1128325, “Microsphere formation in a series of derivatized alpha-amino acids: properties, molecular modeling, and oral delivery of salmon calcitonin” (J Med Chem, 1995).

Molecules are shown by their SMILES.

The nature of one data set: Partition coefficient (logP). In kind it is physicochemical. The note with it: octanol/water. The essentials: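 Computed rather than measured: derived from the reported experimental log P values of the parent amino acids by adding fragment constants for the N-substituent.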
In general, logP refers to a log measure of how a compound divides between an organic and an aqueous phase. For the compound `CC(=O)NC(Cc1ccccc1)C(=O)O` (stereo unspecified) [AFALANINE], the logP is listed as -0.7.

The data set is the same for the next values; noted with them: octanol/water; read-out: logP.
In the case of `NCCCCC(NS(=O)(=O)c1ccccc1)C(=O)O` (stereo unspecified), the logP is -2.8.

For `O=C(NC(Cc1ccccc1)C(=O)O)c1ccccc1` (stereo unspecified), the logP is -0.63.

As to `O=C([O-])CNC(=O)c1ccccc1.[Na+]`, the logP is -2.68.

In the case of `COC(=O)C(Cc1ccccc1)NC(C)=O` (stereo unspecified), the logP is -0.2.

In the case of `O=C(NCCCCC(NC(=O)c1ccccc1)C(=O)O)c1ccccc1` (stereo unspecified), the logP was -1.22.

As to `O=C(NC(Cc1ccc(O)cc1)C(=O)O)c1ccccc1` (stereo unspecified), the logP was -2.24.

As for `O=C(CC(=O)c1ccccc1)NC(Cc1ccccc1)C(=O)O` (stereo unspecified), the logP was -1.34.

Take `O=C(O)CC(NC(=O)c1ccccc1)C(=O)O` (stereo unspecified): the logP is -2.79.

As for `O=C(NC(Cc1ccccc1)C(=O)O)c1ccccc1O` (stereo unspecified), the logP is -0.53.

Turning to `O=C(NC(Cc1ccccc1)C(=O)O)C1CCCCC1` (stereo unspecified), the logP is -0.27.

Consider `O=C(O)C(Cc1ccccc1)NS(=O)(=O)c1ccccc1` (stereo unspecified), for which the log partition coefficient (logP) was -1.41.

On to `NCCCC(NC(=O)c1ccccc1)C(=O)O` (stereo unspecified), for which the logP was -2.09.

Turning to `CC(C)C(NC(=O)c1ccccc1)C(=O)O` (stereo unspecified), the logP is -1.3.

As to `NC(=O)C(Cc1ccccc1)NC(=O)c1ccccc1` (stereo unspecified), the logP is -1.89.

On to `CC(C)CC(NC(=O)c1ccccc1)C(=O)O` (stereo unspecified), for which the logP was -0.91.

Take `CC(NC(=O)c1ccccc1)C(=O)O` (stereo unspecified): the log partition coefficient (logP) was -2.14.

For `NCCCCC(NC(=O)c1ccccc1)C(=O)O` (stereo unspecified), the log partition coefficient (logP) was -2.02.

Turning to `CNC(Cc1ccccc1)C(=O)O` (stereo unspecified), the lipophilicity (logP) was -0.93.

In the case of `O=C(O)CCC(NC(=O)c1ccccc1)C(=O)O` (stereo unspecified), the logP is -2.29.

For the compound `O=C(Cc1ccccc1)NC(Cc1ccccc1)C(=O)O` (stereo unspecified), the logP was -0.13.

On to `O=C(NC(Cc1ccccc1)C(=O)O)C1CCCC1` (stereo unspecified), for which the logP is -0.77.

Regarding `CC(C)CC(NS(=O)(=O)c1ccccc1)C(=O)O` (stereo unspecified), the logP is -1.69.

In the case of `O=C(NCCCC(NC(=O)c1ccccc1)C(=O)O)c1ccccc1` (stereo unspecified), the logP is -1.29.

For `CC(C)C(NS(=O)(=O)c1ccccc1)C(=O)O` (stereo unspecified), the logP was -1.8.

Take `CC(=O)NC(Cc1ccccc1)C(N)=O` (stereo unspecified): the logP was -1.76.

Turning to `COC(=O)C(Cc1ccccc1)NC(=O)c1ccccc1` (stereo unspecified), the logP was -0.13.

Turning to `O=C(NC(Cc1ccccc1)C(=O)O)OCc1ccccc1` (stereo unspecified), the logP was -1.11.

Turning to `O=CNC(Cc1ccccc1)C(=O)O` (stereo unspecified), the logP is -1.21.

With `CN(C)C(Cc1ccccc1)C(=O)O` (stereo unspecified), the logP is -0.43.

On to `O=C(O)C(CO)NS(=O)(=O)c1ccccc1` (stereo unspecified), for which the logP was -3.98.
